Measured values taken from PubChem BioAssay.
Records with an inconclusive call do not appear.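 How the source made its calls, unless noted: active means viability increase at or above a cutoff of the median across tested compounds plus 3 SD (cut at about 8.5% in these data, passing the limit was not always enough); inconclusive means some gains above the cutoff, reason not given; inactive means the rest.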

What was measured:
[1] = OD615 S. cerevisiae growth inhibition, permissive medium, pilot counter-assay, permissive growth control for S. cerevisiae lifespan shortening project (AID 705;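 active means growth inhibition above 25% in both replicates, a cutoff set 3 SD above the mean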); conditions: OD615, 24 h, at 10 µM, hits give high values
Procedure, shortened: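 Timing: 24 h exposure, 30 °C / Material: Saccharomyces cerevisiae strain carrying genetically modified DeaD replicative-lifespan system / Signal: OD at 615 nm / Compound: 10 µM single dose, 0.25% DMSO / Medium: SC raffinose/galactose permissive medium / Evaluation: reduction in yeast growth (OD615)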

[2] = Restrictive medium S. cerevisiae growth inhibition, OD615, pilot screen of yeast lifespan reduction project, restrictive growth control (AID 706;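 active means growth inhibition above a set limit, 3 SD over mean compound inhibition, in both replicates, cut at about 43% in these data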;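 further: modified DeaD lifespan yeast strain shifted to restrictive glucose medium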); conditions: OD615, 48 h, at 10 µM, hits give high values
Procedure, shortened: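 System: Engineered S. cerevisiae DeaD strain | Detection: OD615 | Buffer or medium: CSMM-D glucose medium | Doses: 10 µM compound, 0.25% DMSO | Timing: 4 h pre-growth plus 48 h compound exposure, 30 °C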

[3] = viability gain of MRP-1-high H69AR cells under doxorubicin, pilot screen, MRP-1 activator project, CellTiter-Glo, duplicate (AID 807); conditions: H69AR viability with doxorubicin, CellTiter-Glo luminescence; at 10 µM; hits give high values;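 further: compound pretreatment 18-22 h then 72 h combined with doxorubicin; 0% = doxorubicin alone and 100% = vehicle without doxorubicin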
[4] = growth suppression of beta-catenin knockout HCT116, pilot screen, human colon tumor cells (AID 823;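 active means cell viability at or below a set limit in both duplicate runs, the limit being the all-compound median minus 4 SD, cut at about 23% in these data, passing the limit was not always enough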;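 further: 0% = wells killed by 20 µM Hyamine and 100% = untreated DMSO cell wells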); conditions: CellTiter-Glo, 60 h, at 10 µM, hits give low values
[5] = growth suppression of PTEN-deleted HCT116, pilot screen, cell-based, HCT116 clonal line, CellTiter-Glo (AID 824;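 active means viability at or below 27.92% in each of two runs, the all-compound median minus 4 SD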;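 further: 0% = 20 µM Hyamine control and 100% = vehicle cell control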); conditions: 60 h, at 10 µM, hits give low values
[6] = inhibitors of the yeast RAM network, pilot screen, dse1pr::URA3 reporter, 5-FOA selection (AID 869;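 active means inhibition over a set limit, the all-compound mean plus 3 SD, in both replicate runs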;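 further: 0% = DMSO wells with no growth and 100% = 10 µM 1-NA-PP1 with full growth; RAM network block rescues cells from 5-FOA so hits raise OD615 growth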); conditions: S. cerevisiae dse1pr::URA3 5-FOA growth, OD615, 2 d; at 10 µM; hits give high values; strain carries analog-sensitive mutant Cbk1 kinase
[7] = RAM signaling pathway blockade in yeast – S. cerevisiae, Pdr1DBD-CYC8 efflux-inhibited sensitized strain, primary screen (AID 1298;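 active means RAM network inhibition above 8.4% in each of two replicates, 3 SD over the compound average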;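 further: 0% = DMSO untreated cells without growth and 100% = 10 µM 1-NA-PP1 full growth; higher means more yeast growth rescued from 5-FOA killing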); conditions: S. cerevisiae cbk1-as DSE1-URA3 strain, 5-FOA growth OD615, 2 d; at 50 µM; hits give high values

Nc1c(C(=O)NCc2cccnc2)sc(=S)n1-c1ccccc1
inactive: growth inhibition [1] 11.3% | growth inhibition [2] 25.7% | viability increase [3] -1.61% | viability [4] 90.3% | viability [5] 83.6% | inhibition [6] 2.5% | RAM network inhibition [7] 2.58%

O=C(NC1CCCCC1)c1ccc(S(=O)(=O)N2CCOCC2)cc1
inactive: growth inhibition [1] -2.04% | growth inhibition [2] -2.56% | viability increase [3] 0.17% | viability [4] 104% | viability [5] 101% | inhibition [6] 0.855% | RAM network inhibition [7] -0.73%

CCCCCc1nnc(NC(=O)OCCC)s1
inactive: growth inhibition [1] -1% | growth inhibition [2] 14.7% | viability increase [3] -3.57% | viability [4] 97.8% | viability [5] 91.2% | inhibition [6] 0.63% | RAM network inhibition [7] -0.93%

CC1(C)NC(=O)N(CC(O)COc2ccc(N3C(=O)c4ccccc4C3=O)cc2)C1=O (stereo not drawn)
inactive: growth inhibition [1] -3.45% | growth inhibition [2] -3.49% | viability increase [3] -1.32% | viability [4] 102% | viability [5] 96.5% | inhibition [6] 1.87% | RAM network inhibition [7] 0.17%

CCCOC(=O)CSC1=C(C#N)C(c2ccccc2Cl)CC(=O)N1 (stereo not drawn)
inactive: growth inhibition [1] 1.49% | growth inhibition [2] -25.7% | viability increase [3] -1.57% | viability [4] 66.3% | viability [5] 75.5% | inhibition [6] 1.75% | RAM network inhibition [7] 2.16%

CCc1cc(Br)ccc1N1C(=O)C2CC=CCC2C1=O (stereo not drawn)
inactive: growth inhibition [1] -6.14% | growth inhibition [2] -7.71% | viability increase [3] 0.19% | viability [4] 86.5% | viability [5] 94.9% | inhibition [6] 1.2% | RAM network inhibition [7] 0.4%

COc1cc(=O)[nH]c(=O)n1C(=O)Cc1ccccc1
inactive: growth inhibition [1] -1.48% | growth inhibition [2] -1.73% | viability increase [3] 0% | viability [4] 97.4% | viability [5] 104% | inhibition [6] -0.145% | RAM network inhibition [7] 4.08%

O=C1C2CCCN2C(c2ccc(F)cc2)N1c1cccc(Cl)c1 (stereo not drawn)
inactive: growth inhibition [1] -1.56% | growth inhibition [2] 0.01% | viability increase [3] -0.91% | viability [4] 102% | viability [5] 99.6% | inhibition [6] 0.63% | RAM network inhibition [7] 2.38%

COc1ccc(CN2CCN(c3cccc(C)c3C)CC2)cc1OC
inactive: growth inhibition [1] -8.54% | growth inhibition [2] -1.75% | viability increase [3] -1.96% | viability [4] 51.8% | viability [5] 54% | inhibition [6] 1.5% | RAM network inhibition [7] 1.07%

COc1cccc(C(=O)NCc2cn3ccsc3n2)c1
inactive: growth inhibition [1] -16.9% | growth inhibition [2] 4.09% | viability increase [3] -1.05% | viability [4] 110% | viability [5] 92.4% | inhibition [6] 2.06% | RAM network inhibition [7] 3.48%

CCOC(=O)C1=C(C)Nc2nc(C)nn2C1c1ccc(OCC)c(OC)c1 (stereo not drawn)
inactive: growth inhibition [1] -8.05% | growth inhibition [2] -3.29% | viability increase [3] -4.07% | viability [4] 101% | viability [5] 99% | inhibition [6] 1.44% | RAM network inhibition [7] 0.63%

COc1ccc(CN2CCNC(=O)C2CC(=O)O)cc1OC (stereo not drawn)
inactive: growth inhibition [1] -14.2% | growth inhibition [2] -7.95% | viability increase [3] 1.18% | viability [4] 105% | viability [5] 101% | inhibition [6] 0.38% | RAM network inhibition [7] -0.52%

CCOC(=O)c1ccc(Nc2cc(C)nc(-c3ccccc3O)n2)cc1
inactive: growth inhibition [1] -6.03% | growth inhibition [2] -3.53% | viability increase [3] 1.42% | viability [4] 78.5% | viability [5] 75.8% | inhibition [6] -0.345% | RAM network inhibition [7] 1.54%

Cc1ccccc1CSc1nnc(-c2ccco2)n1Cc1ccco1
inactive: growth inhibition [1] 5.54% | growth inhibition [2] 10.2% | viability increase [3] -4.14% | viability [4] 82.6% | viability [5] 82.4% | inhibition [6] 0.145% | RAM network inhibition [7] 0.99%

CCOC(=O)CN1CC23C=CC(O2)C(C(=O)NCc2ccccc2OC)C3C1=O (stereo not drawn)
inactive: growth inhibition [1] 1.34% | growth inhibition [2] 8.84% | viability increase [3] -3.18% | viability [4] 103% | viability [5] 102% | inhibition [6] 2.3% | RAM network inhibition [7] 0.15%

CN1CCN(Cc2ccc(OCc3ccccc3)cc2)CC1
inactive: growth inhibition [1] -3.27% | growth inhibition [2] -1.79% | viability increase [3] -2.45% | viability [4] 88.1% | viability [5] 91.4% | inhibition [6] -0.965% | RAM network inhibition [7] -0.47%

COc1cc(C(=O)n2nc(C)cc2C)cc(OC)c1OC
inactive: growth inhibition [1] -9.3% | growth inhibition [2] -12.6% | viability increase [3] -0.4% | viability [4] 99.5% | viability [5] 98.9% | inhibition [6] 1.08% | RAM network inhibition [7] 2.67%

COc1ccc(OC)c2[nH]c(=O)c(CCNC(=O)c3cc4ccccc4o3)cc12
inactive: growth inhibition [1] -6.5% | growth inhibition [2] -3.6% | viability increase [3] 2.38% | viability [4] 87.8% | viability [5] 94.7% | inhibition [6] 0.6% | RAM network inhibition [7] 7.96%

Cc1cc(C)cc(-c2nc(-c3ccncc3)no2)c1
inactive: growth inhibition [1] 0.275% | growth inhibition [2] 15.9% | viability increase [3] 3.69% | viability [4] 91.1% | viability [5] 92% | inhibition [6] 1.11% | RAM network inhibition [7] 5.99%

CCOC(=O)c1c(CN2CCCCC2)n(C)c2ccc(OC)c(S(=O)(=O)c3ccccc3)c12
inactive: growth inhibition [1] -6.81% | growth inhibition [2] -19.7% | viability increase [3] -3.9% | viability [4] 96.3% | viability [5] 92.4% | inhibition [6] 0.105% | RAM network inhibition [7] 3.27%

Cc1cc(Nc2cc(C)on2)n2ncnc2n1
inactive: growth inhibition [1] 2.33% | growth inhibition [2] -10% | viability increase [3] -1.14% | viability [4] 106% | viability [5] 99.8% | inhibition [6] 0.195% | RAM network inhibition [7] 2.24%

Cn1c(Cn2c(=O)sc3ccccc32)nnc1SCC(=O)NCC1CCCO1 (stereo not drawn)
inactive: growth inhibition [1] -6.81% | growth inhibition [2] -7.68% | viability increase [3] -1.15% | viability [4] 99.3% | viability [5] 90% | inhibition [6] 0.85% | RAM network inhibition [7] 2.22%

Fc1ccc(Nc2nc(N3CCOCC3)c3ccccc3n2)cc1
inactive: growth inhibition [1] -3.31% | growth inhibition [2] -13.7% | viability increase [3] -3.18% | viability [4] 93.5% | viability [5] 93.4% | inhibition [6] 0.45% | RAM network inhibition [7] 2.64%

O=C(c1cc(-c2ccc(O)cc2)on1)N1CCc2ccccc2C1
inactive: growth inhibition [1] -16.4% | growth inhibition [2] 15.6% | viability increase [3] -4.4% | viability [4] 93% | viability [5] 91.1% | inhibition [6] 0.875% | RAM network inhibition [7] -2.87%
